The source of these data is PubChem BioAssay AID588421 (The Scripps Research Institute Molecular Screening Center, 2011).

Activity calls are given as the source filed them.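 How the source made its calls: active means IC50 at or below 1 µM; inactive means the rest.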

In this test the target is Protein-arginine deiminase type-4 (Homo sapiens) (UniProt Q9UM07). The test is described as follows: PAD4 enzyme inhibition potency, late-stage follow-up, biochemical, BAEE substrate, citrulline absorbance, 0-500 µM range (AID 588421). Conditions: recombinant PAD4, BAEE citrulline colorimetric absorbance. In a few lines: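 assay system = recombinant human PAD4 enzyme (protein-arginine deiminase 4) | input = PAD4 enzyme at 0.2 µM | timing = 15 min preincubation (37 °C), 15 min reaction | read-out basis = IC50 from fitted fractional PAD4 activity, citrulline standard curve | signal = colorimetric absorbance of citrulline product at 540 nm | also added = BAEE substrate at 10 mM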
Sequence of Protein-arginine deiminase type-4 (Homo sapiens) (Q9UM07 whole entry, looked up): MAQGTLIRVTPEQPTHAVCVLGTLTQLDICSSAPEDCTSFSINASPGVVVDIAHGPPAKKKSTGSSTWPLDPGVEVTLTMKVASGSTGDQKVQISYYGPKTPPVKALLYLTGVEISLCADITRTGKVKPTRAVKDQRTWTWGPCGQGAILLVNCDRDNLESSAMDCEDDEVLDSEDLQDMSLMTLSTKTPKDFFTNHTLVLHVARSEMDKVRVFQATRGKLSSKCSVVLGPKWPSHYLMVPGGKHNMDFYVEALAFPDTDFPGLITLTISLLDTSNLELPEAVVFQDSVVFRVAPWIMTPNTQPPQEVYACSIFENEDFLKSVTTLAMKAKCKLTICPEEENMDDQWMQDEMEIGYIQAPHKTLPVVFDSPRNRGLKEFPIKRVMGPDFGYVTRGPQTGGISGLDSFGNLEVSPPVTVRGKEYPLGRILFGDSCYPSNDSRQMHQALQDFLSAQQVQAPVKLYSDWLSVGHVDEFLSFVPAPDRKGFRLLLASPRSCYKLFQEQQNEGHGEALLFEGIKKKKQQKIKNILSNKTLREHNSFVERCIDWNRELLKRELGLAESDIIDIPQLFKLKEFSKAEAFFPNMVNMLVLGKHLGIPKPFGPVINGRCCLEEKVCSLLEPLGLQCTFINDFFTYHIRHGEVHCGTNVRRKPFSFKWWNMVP

`COC(=O)c1nc(C(=O)OC)c(NC(C)=O)c(-c2ccccc2Br)c1C`: the IC50 result is “inactive”.
